# SIAE inh: human SIAE inhibition, primary screen; SIAE FP-Rh probe binding, fluorescence polarization; actives 0.69% (n = 370,000); inhibition, % at 9.66 µM;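 active means inhibition above a cutoff: mean of compounds within the control limits plus 3 SD of those, cut at about 17% in these data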;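 further: 0% = plate median of compound wells and 100% = probe without SIAE protein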
# HTRA1 inhibitor: blocks human HTRA1 serine peptidase; Q92743; recombinant HTRA1, FP-rhodamine activity-based probe, fluorescence polarization; inhibition, % at 5.96 µM; actives 0.5% (n = 340,000); AID 504803; in the data active means inhibition above about 36%;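 further: 0% = enzyme with DMSO and 100% = wells lacking enzyme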
# PRMT1 FP inh: blocks human protein arginine methyltransferase 1 | Q99873 | recombinant PRMT1, activity-based probe fluorescence polarization | inhibition, % at 2.79 µM | actives 1.3% (n = 370,000) | AID 652257;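 active means inhibition above about 21% made by adding two undisclosed values, limit read from the data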
# Target sequence (Q99873 whole entry, looked up): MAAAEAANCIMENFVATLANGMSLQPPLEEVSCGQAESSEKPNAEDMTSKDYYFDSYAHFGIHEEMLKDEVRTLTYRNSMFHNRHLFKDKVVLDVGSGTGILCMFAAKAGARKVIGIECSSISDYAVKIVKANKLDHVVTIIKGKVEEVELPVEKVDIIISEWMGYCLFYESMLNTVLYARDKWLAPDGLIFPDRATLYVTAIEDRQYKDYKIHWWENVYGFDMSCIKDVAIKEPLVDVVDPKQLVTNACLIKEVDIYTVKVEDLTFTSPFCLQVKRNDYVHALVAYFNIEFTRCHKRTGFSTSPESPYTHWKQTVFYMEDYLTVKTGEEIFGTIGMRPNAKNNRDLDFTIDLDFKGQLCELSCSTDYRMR
# ABHD4 inh: inhibitors of mouse ABHD4; AID 720543; actives 0.54% (n = 370,000); inhibition, % at 8.92 µM; purified mABHD4, FP-Rh probe fluorescence polarization; Q8VD66;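 active means inhibition exceeding the mean over every tested compound plus 3 SD, cut at about 30% in these data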;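 further: 0% = plate median of compound wells and 100% = S159A mutant with DMSO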
#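 Doses – 8.92 µM, single dose · Material – wild-type mouse ABHD4 protein · Replication – single well per compound (singlicate) · Measure – percent inhibition of probe binding, normalized to plate controls · Schedule – 45 min compound pre-incubation plus 60 min probe step, 25 °C · Detection – fluorescence polarization with parallel and perpendicular emission, 525/598 nm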
# TCR-CD3 inh: human TCR-CD3 binding inhibition; TAMRA-labeled TCR probe fluorescence, biochemical; inhibition, % at 9.4 µM; actives 0.37% (n = 360,000); AID 651800; in the data active means inhibition above about 19%;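 further: recombinant mutant TCR 2C K166C tagged with TAMRA read by polarization; 0% = receptor in buffer alone and 100% = receptor with positive control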
# mABHD4 conf: ABHD4 (mouse) inhibition, FP confirmation; shares compounds with ABHD4 inh; purified mABHD4, FP-Rh probe fluorescence polarization; inhibition, % at 8.92 µM; actives 55% (n = 1,800); AID 720658;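 active means mean inhibition across replicates above the hit cutoff set in the primary screen, cut at about 30% in these data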;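 further: 0% = wild-type ABHD4 with DMSO and 100% = catalytically dead S159A mutant with DMSO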
# The depositor's hits bear a star; x = no result shown; + = active, no number. Most compounds without a hit are left out; they make up all but 2.5% or so of the library.
SMILES,SIAE inh,HTRA1 inhibitor,PRMT1 FP inh,ABHD4 inh,TCR-CD3 inh,mABHD4 conf
Cc1cc(C)c(S(=O)(=O)/N=C2\C=C(NS(=O)(=O)c3ccccc3)C(=O)c3ccccc32)c(C)c1,8.6,12.7,2.2,45.0*,-9.8,42.4*
CCN(C(=O)C1CCCN1S(=O)(=O)c1cccnc1)c1ccccc1 (centres undefined),1.9,x,-4.3,-9.7,x,x
COc1cccc(S(=O)(=O)N(C)C[C@@H]2Oc3ncc(Br)cc3C(=O)N([C@H](C)CO)C[C@@H]2C)c1,0.2,x,1.1,5.0,5.2,x
CCOC(=O)N[C@H](C(=O)N1CCC[C@H]1C(=O)NCCc1ccccc1Cl)c1ccccc1,0.7,x,4.9,-15.0,-4.0,x
COCC(C)N=C1NN=C(c2ccc(NC(C)=O)cc2)CS1 (centres undefined),-2.5,7.4,11.3,10.2,-4.0,x
COc1ccc(C(NC(=O)C(C)C)c2ccc3cccnc3c2O)cc1 (centres undefined),10.6,34.4,5.3,11.0,-5.0,x
CCC[C@@H](/C=C/C(=O)OC(C)(C)C)Sc1ccccc1OC,-4.3,x,1.9,2.8,x,x
O=C(NCC(c1ccccc1)c1ccccc1)[C@H](Cc1c[nH]c2ccccc12)NC1(C(=O)NC2CCCCC2)CCCCCC1,-2.6,x,4.7,4.0,x,x
CCN(CC)c1ccc(C=NNC(=O)Cc2cc(=O)[nH][nH]2)c(O)c1,11.9,x,0.6,32.9*,x,21.8
O=C(NN=C1CCN(Cc2ccccc2)CC1)c1ccccc1,-5.1,4.3,2.1,1.0,-8.0,x
COc1cc(OC)cc(C(=O)Nc2nc3ccccc3[nH]2)c1,0.7,-6.3,-5.2,35.6*,4.3,30.9*
O=C(OCC#CCSc1nnc(-c2cccc3ccccc23)o1)c1cccc(F)c1,-3.8,x,-1.4,3.4,x,x
Cc1ccccc1NC(=O)Cc1nc(COC(=O)c2cc([N+](=O)[O-])ccc2N)cs1,-12.4,-15.6,1.3,62.3*,-1.8,125.8*
CCCCCN1CCCCC(NC(=O)c2ccc(F)cc2)C1=O (centres undefined),-8.7,x,4.2,1.2,x,x
CN(CC(=O)Nc1cccc(F)c1)C(=O)c1ccccc1CCc1ccccc1,3.9,-36.8,-2.3,36.0*,1.9,-20.0
CCOc1ccccc1N1CN(C2CCCCC2)CNC1=S,4.8,x,-0.4,70.2*,-5.5,0.6
NNc1nc2c(F)cc(F)cc2s1,8.1,13.1,4.6,44.7*,2.4,8.9
O=C(COc1ccc2c(-c3ccccc3)cc(=O)oc2c1)NCC1CCC(C(=O)O)CC1 (centres undefined),-1.4,0.7,2.8,39.9*,-7.5,42.3*
Fc1ccc(-c2n[nH]c(=S)n2N=Cc2ccc(OCc3ccccc3)cc2)cc1,-0.8,x,14.8,-8.9,x,x
C[C@H](O)[C@@H]1CN2CCc3ccc(-c4ccc5c(c4)OCO5)cc3[C@@H]2C[C@@H]1N(C)C(=O)Nc1ccccc1,-7.2,x,-2.0,-9.7,x,x
CCCCCc1ccc(NC(=O)O[C@@H]2CC[C@@]34CCCN3C(=O)CCC[C@H]4C2)cc1,-0.2,x,2.8,-9.0,x,x
Cc1cc(C)nc(SCCN(C)C)n1,5.6,12.3,-0.5,4.0,6.3,x
c1ccc(-c2nc(-c3ccccn3)nc(-c3ccccn3)n2)nc1,-0.8,1.7,-2.1,35.4*,0.8,46.8*
Nc1[nH]c(C(=O)c2ccc(Br)cc2)c(-c2ccc(F)cc2)c1C(=O)NCCc1c[nH]c2ccccc12,5.8,x,4.6,32.8*,-0.7,26.3
Cc1c(Cc2ccccc2)c(=O)oc2c(O)c(O)ccc12,-9.6,x,6.7,35.4*,7.7,88.8*
SMILES,SIAE inh,HTRA1 inhibitor,PRMT1 FP inh,ABHD4 inh,TCR-CD3 inh,mABHD4 conf
CC1=C2NC(N)=[N+](Cc3ccc4c(c3)OCO4)CC2n2c(=O)n(-c3ccccc3)c(=O)n2C1 (centres undefined),4.3,x,-0.1,7.4,x,x
O=C1CS/C(=C/C(=O)c2ccccc2)N1,-9.2,2.7,-1.5,1.4,-2.9,x
COc1ccc(-c2cc(-c3nnc4sc(Cc5cccs5)nn34)[nH]n2)cc1,-17.9,x,3.2,-21.4,x,x
c1ccc(CSC2=NNC(c3ccccn3)S2)cc1 (centres undefined),6.7,17.8,-11.9,18.0,-6.2,x
Cc1cc(C(c2ccc(C)o2)c2ccc(C)o2)c(O)c([N+](=O)[O-])c1,15.2,14.9,21.1,43.5*,-1.8,7.4
COc1ccc(N2C(=O)CC(N3CCN(c4ccccc4)CC3)C2=O)cc1 (centres undefined),-1.2,-1.5,6.7,-1.9,0.2,x
CN(Cc1ccccc1)C(=O)OCc1cn(Cc2ccc(F)c(F)c2)nn1,-8.0,x,-1.1,3.9,x,x
Cc1c(C#N)c(O)[nH]c(=O)c1N=Nc1ccc(S(N)(=O)=O)cc1,7.5,9.0,-1.0,38.5*,2.2,46.6*
CCOc1ccc(/C=N/NC(=O)c2cc3ccccc3cc2OC)cc1,-10.3,-46.2,-0.3,-5.5,9.4,x
O=C(CN1C(=O)/C(=C2\SC(=S)N(CCS(=O)(=O)O)C2=O)c2ccccc21)Nc1cccc(Br)c1,-3.2,-39.0,19.4,67.5*,9.3,83.5*
Cc1ccn2c(NC3CCCCC3)c(-c3cccc(-c4cccc(Cl)c4)c3)nc2c1,1.7,-7.0,3.1,37.8*,-5.5,53.8*
Cc1cc(Nc2ccccc2)nc(NCc2ccccc2)n1,-5.2,-11.0,-0.1,21.5,-4.3,x
COC/C=C/C1=CC2=CC(=O)C(C)(OC(=O)c3cnc4ccccc4n3)C(=O)C2=CN1Cc1ccccc1 (centres undefined),14.4,25.8,14.4,33.9*,8.1,13.0
Cc1cc(C(=O)N/N=C/c2cccc([N+](=O)[O-])c2)c2ccccc2n1,3.4,-3.1,1.1,3.9,-4.8,x
CC1CN(C(=S)Nc2ccc(Cl)cc2)CC(C)O1 (centres undefined),7.2,-1.4,2.0,4.5,-11.1,x
Cc1ccc(-c2cc(-c3nnc4sc(COc5ccccc5)nn34)[nH]n2)cc1,5.0,x,4.5,-5.5,x,x
CSc1ccc(CNc2ccc(Cl)cc2)cc1,-2.5,-2.6,1.4,+,0.6,-5.9
Cc1nn(-c2ccccc2)c(Cl)c1/C=N/Nc1ccc(S(=O)(=O)Nc2ccccc2C(=O)O)cc1[N+](=O)[O-],17.6*,6.4,-1.4,41.9*,0.3,62.0*
Cc1cc(-c2n[nH]c(=S)n2CC(C)C)cs1,10.8,-2.1,-3.9,31.9*,2.7,-5.8
CC(C)c1c(C(=O)N/N=C/c2ccc3c(c2)OCO3)nnn1-c1nonc1N,3.5,4.9,0.2,2.0,5.0,x
N=C1S/C(=C\c2ccc(-c3ccccc3C(=O)O)o2)C(=O)N1c1ccc2c(c1)OCO2,-2.1,8.4,6.0,49.0*,-0.5,62.8*
CCc1nc2ccc(C(=O)Nc3cc(-c4ccccc4)ccc3OC)cn2c1N(CC)Cc1cccc(Br)c1,1.8,x,-1.5,30.6*,1.8,26.8
O=[N+]([O-])c1ccc(O)c2ncccc12,9.0,32.2,8.2,26.2,-2.8,x
NC(=O)c1ccc(NC(=O)COc2cccc3c2CCNC3=O)cc1,-2.2,-2.7,-1.5,104.9*,0.8,2.4
CC(C)OC(=O)CSc1nnc(-c2cnccn2)n1C,-1.7,2.8,-1.5,116.3*,2.4,-14.2
Cc1ccc(NC(=O)c2ccc([N+](=O)[O-])o2)c(C)c1,-2.3,1.0,-5.4,0.9,-0.5,x

# Compound activity (PubChem)
